Experimental data published in the EternaBench riboswitch data.

System: MS2 coat protein
Assay: apparent Kd, MS2 coat protein; higher = weaker binding; RNA-MaP array; FMN 200 µM where present
Procedure, shortened: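 Designs were transcribed by stalled E. coli RNA polymerase on Illumina sequencing-chip clusters. They were titrated with SNAP-549-labelled MS2 coat protein from 0.7 or 1.5 nM, doubling to 3 µM, without and then with constant ligand. Buffer: 100 mM Tris-HCl pH 7.5, 80 mM KCl, 4 mM MgCl2, BSA, DTT, yeast tRNA, Tween-20. Green signal was normalised to red-channel RNA signal and control-cluster median Fmax. Apparent Kd is the median of filtered per-cluster binding-curve fits.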

[1] = designed as: OFF switch for flavin mononucleotide, no ligand
[2] = ligand present: flavin mononucleotide, designed as: OFF switch for flavin mononucleotide
[3] = designed as: ON switch for flavin mononucleotide, no ligand
[4] = ligand present: flavin mononucleotide, designed as: ON switch for flavin mononucleotide

## UCCGGAGUAGGAUAUACGGUGUAAUGACACGGCGUCGAUCAACAUGAGGAUCACCCAUGUAGAAGGACUGCGUC
[1]
  apparent Kd: 14.4 nM
[2]
  apparent Kd: 15.9 nM

## UCCGUGGCAUCUCGCGCGUGUCCACAUGAGGAUCACCCAUGUCAGGAUAUACGGAAUGUCGUUCCGUAGAAGGGACAAGGGCUG
[1]
  apparent Kd: 172 nM
[2]
  apparent Kd: 108 nM

## UCCUCACAUGAGGAUCACCCAUGUGAGGAUAUGGGCCCGGGCCCGUUCGGGCCCGGGCCCAGAAGGCACUGGGU
[1]
  apparent Kd: 42.1 nM
[2]
  apparent Kd: 19 nM

## UCCUUCUGUUGAGGAUAUGUAAGACAGCGGCCGCUAUGGCAGCACGCUGAUACAGAAGGCAACAUGAGGAUCACCCAUGUUCAA
[1]
  apparent Kd: 18.9 nM
[2]
  apparent Kd: 146 nM

## UCCUUGUCCUGAGGAUAUCCGUGGUUACCGACAGGAGAAGGCAGGACAUGAGGAUCACCCAUGUACCCAGAAAACGUGCAGAGU
[1]
  apparent Kd: 133 nM
[2]
  apparent Kd: 210 nM

## UCGAUGCUAGGAUAUACGUAUAAAACCACCGUAGAGUCCUCACAUGAGGAUCACCCAUGUAGAAGGAGCAUCUA
[1]
  apparent Kd: 17.3 nM
[2]
  apparent Kd: 23.4 nM

## UCGCUGCGAGGAUAUACAUGAGGAUCACCCAUGUACGGGUCCGGGUCUUUGUCGAUUGGUAGAAGGCGCAGUGA
[1]
  apparent Kd: 61.1 nM
[2]
  apparent Kd: 397 nM

## UCGCUGCGAGGAUAUACAUGAGGAUCACCCAUGUGCGGGUCCGGGUUUUCGUCCAUUAGUAGAAGGCGCAGUGA
[1]
  apparent Kd: 369 nM
[2]
  apparent Kd: 46.5 nM

## UCGGCGCGAGGAUAUACGUUUGCGCGUUUUCGUUUUCGCGUACAUGAGGAUCACCCAUGUAGAAGGCGCGCCGC
[1]
  apparent Kd: 16.6 nM
[2]
  apparent Kd: 32.1 nM

## UCGGCGCGAGGAUAUGCGGUUUGUGCUUUGGGCCCUGGCGUACAUGAGGAUCACCCAUGUAGAAGGCGCGUUGC
[1]
  apparent Kd: 19.4 nM
[2]
  apparent Kd: 20 nM

## UCGGCGCGAGGAUAUGCGGUUUGUGCUUUGGGCCCUGGCGUACAUGAGGAUCACCCAUGUAGAAGGCGUGUUGC
[1]
  apparent Kd: 21.3 nM
[2]
  apparent Kd: 21.3 nM

## UCGUAUACACAAGGAUAUCAAUGAUUUGUGGAUCCUACAUGAGGAUCACCCAUGUUUUUAUAUUUUGAGAAGGUGUAGUGUCUU
[3]
  apparent Kd: 417 nM
[4]
  apparent Kd: 608 nM

## UCGUGAAGGACAGGAUAUGGACAUGAGGAUCACCCAUGUACAUGGGAUUAUAUACUGAAUUUAUACUAGAAGGGUUACAUAAAU
[1]
  apparent Kd: 31.7 nM
[2]
  apparent Kd: 19.8 nM

## UCGUUGUCAGGAUAUCGUGUAUACAACUUUAGUUUUAUGUUCGAGAAGGGACAUGAGGAUCACCCAUGUUACGU
[1]
  apparent Kd: 65 nM
[2]
  apparent Kd: 239 nM

## UCGUUGUCAGGAUAUCGUGUAUUCAACUUUAGUUUUAUAUUCGAGAAGGGACAUGAGGAUCACCCAUGUUACGU
[1]
  apparent Kd: 133 nM
[2]
  apparent Kd: 257 nM

## UCUACAUAGAUUCAUCAAUACAGUAAGGAUAUGAGAUACAUGAGGAUCACCCAUGUGCAUGUGGAUUAGAAGGUACAAUUAACU
[1]
  apparent Kd: 16.8 nM
[2]
  apparent Kd: 14.9 nM

## UCUAUGCAGACCCUUAUAAAACAUGAGGAUCACCCAUGUGAGAGAAGGGCCUAACGGCAGAGAAGGCAGGAUAUCUUAUGAUGG
[1]
  apparent Kd: 7.46 nM
[2]
  apparent Kd: 12.9 nM

## UCUCAACAUGAGGAUCACCCAUGUGAGGAUAUGAUGCAGCAGUGGUCUACGCUGUGCAUCAGAAGGCACAUGUG
[1]
  apparent Kd: 137 nM
[2]
  apparent Kd: 48.2 nM

## UCUCGACAUGAGGAUCACCCAUGUCAGGAUAUUGUAUUAGAGGUUUUUUACCUUAUAACAAGAAGGGAUGUGUG
[1]
  apparent Kd: 22.9 nM
[2]
  apparent Kd: 26.8 nM

## UCUCGUGUUCAGAAGGGCAAUCAACGAACAUGAGGAUCACCCAUGUUCUGCAGGAUAUGAACGGGUGGGAGCCCUGCGAAGGGC
[3]
  apparent Kd: 104 nM
[4]
  apparent Kd: 15 nM

## UCUGAUUGGUGAGGAUAUACAUAAUUUAUGACUGUAGAAGGCACAAACCUCAAGACAUGAGGAUCACCCAUGUGGUAUUUAGAU
[1]
  apparent Kd: 348 nM
[2]
  apparent Kd: 506 nM

## UCUGGUCGAGGAUAUAUAUGACGUGCUUCGGCACGAAGAUCACAUGAGGAUCACCCAUGUAGAAGGCGACCAGA
[1]
  apparent Kd: 130 nM
[2]
  apparent Kd: 1160 nM

## UCUUGUGUUGAGGAUAUGCGCCGGCUCGCUGGCGCAGAAGGCGGCACAUGAGGAUCACCCAUGUCAGUUCGCGU
[1]
  apparent Kd: 326 nM
[2]
  apparent Kd: 78 nM

## UCUUUACAUGAGGAUCACCCAUGUGAGGAUAUGGAUUCGCUGGCCGUAGCCAGUGGAUCCAGAAGGCGCAUGAU
[1]
  apparent Kd: 26.6 nM
[2]
  apparent Kd: 48 nM

## UGAAAUCAUGUAGGAUAUGCAUGGCGAAGCUACGCAGAAGGACAUGAGGAUCACCCAUGUUAUAGCUACCCAGUUCGGUGGCAG
[1]
  apparent Kd: 46.2 nM
[2]
  apparent Kd: 174 nM

## UGAAAUCAUGUAGGAUAUGCAUGGCGAAGCUACGCAGAAGGACAUGAGGAUCACCCAUGUUCGAGGGUCUGAGUACAGAUCCAA
[1]
  apparent Kd: 25.2 nM
[2]
  apparent Kd: 162 nM

## UGAACAAUGUAGAAGGCCCAUAUUUAUAUAUAGGGAGGAUAUACAUGAGGAUCACCCAUGUAAAGAGCAAGAGGACUUGACAGA
[1]
  apparent Kd: 9.27 nM
[2]
  apparent Kd: 15.7 nM

## UGAACGUUAGGAUAUACAUGAGGAUCACCCAUGUGUUAUGAGCAAUCAUCGAUAUGUUGUAGAAGGAACGCGCG
[1]
  apparent Kd: 24.9 nM
[2]
  apparent Kd: 26.3 nM

## UGAACUAUGUAGAAGGCCCAUAUUUAUAUAUAGGGAGGAUAUACAUGAGGAUCACCCAUGUAAAGAGCAAGAGGACUUGUCAGA
[1]
  apparent Kd: 14.2 nM
[2]
  apparent Kd: 37.3 nM

## UGAACUAUGUAGAAGGCCCUCAUUAAUAUGAAGGGAGGAUAUACAUGAGGAUCACCCAUGUGAAGAGCAAGAGGGUUUAACAGA
[1]
  apparent Kd: 89.1 nM
[2]
  apparent Kd: 479 nM

## UGAACUUCAGAGAAGGUCGAAUCACAACGGUUCGAAGGAUAUCUGGAAACAUGAGGAUCACCCAUGUAACCGGGUGGAUGUCCU
[1]
  apparent Kd: 56.2 nM
[2]
  apparent Kd: 242 nM

## UGAAGUGGCGACAUGAGGAUCACCCAUGUAUGGUAUUCAACCAGAAGGCAUGUUGAGGAAUUACAUGAGGAUAUGGGAGAUCUA
[3]
  apparent Kd: 314 nM
[4]
  apparent Kd: 121 nM

## UGACAUAUAUAGAAGGGUAUGUGGGAAUUACAUGAGGAUCACCCAUGUUUUAUAGGAUAUGUAUAUAGUUUUUAAUCAAGUUUA
[1]
  apparent Kd: 35.1 nM
[2]
  apparent Kd: 26.9 nM

## UGACCCAUGACAUGAGAUGACAUGAGGAUCACCCAUGUGUACAAGGAUAUGUUGGUCGACGAUCGGCAGAAGGUGUAAUGGGAU
[1]
  apparent Kd: 56.6 nM
[2]
  apparent Kd: 282 nM

## UGACUGAAGCAAGGAUAUUGAAAAGUUAACGUACAAGAAGGUGCUGUUUAUGUCUCUUUACAUGAGGAUCACCCAUGUUUUUAU
[3]
  apparent Kd: 36.7 nM
[4]
  apparent Kd: 23.2 nM

## UGAGAGUCAGGAUAUCGAAGGUAGUGGAGAGGAGUGUGGUACGAGAAGGGACAUGAGGAUCACCCAUGUAGGUG
[1]
  apparent Kd: 322 nM
[2]
  apparent Kd: 276 nM

## UGAGCAUCAGGAUAUAUAUGGCGACCGUGAGGUCGAAGGUUACAUGAGGAUCACCCAUGUAGAAGGGAUGUUCU
[1]
  apparent Kd: 36.6 nM
[2]
  apparent Kd: 147 nM

## UGAGCCUCGUGAGGAUAUACAUGAGGAUCACCCAUGUAAUAAAGUGAACGGAGGAAGCUCCGAAUGUAGAAGGCACGAGGCUCA
[1]
  apparent Kd: 60.1 nM
[2]
  apparent Kd: 372 nM

## UGAGCCUCGUGAGGAUAUACAUGAGGAUCACCCAUGUAAUAAGAUCAACGGAGGAAACUCCGAAUGUAGAAGGCACGAGGCUCA
[1]
  apparent Kd: 40.9 nM
[2]
  apparent Kd: 393 nM

## UGAGCGACCACAGGAUAUACUUAGGAAGACCGAGUAGAAGGGUGGAAGAGCGUGCAGUGACAUGAGGAUCACCCAUGUGGUUGU
[3]
  apparent Kd: 156 nM
[4]
  apparent Kd: 70.1 nM

## UGAGUAGCGAAACAAUGCACAUGAGGAUCACCCAUGUCUACACAGGAUAUGCGACGCUCCAGUUAGCAGAAGGGUGAACUCAAA
[3]
  apparent Kd: 40.2 nM
[4]
  apparent Kd: 82.3 nM

## UGAUACAUGAGGGUCUCCCAUGACAUGAGGAUCACCCAUGUGCAGGAUAUACGUGUGAUGGUAUAGUAGAAGGGCAGUCUAUGU
[1]
  apparent Kd: 102 nM
[2]
  apparent Kd: 133 nM

## UGAUACUAAGAGAAGGUUCAAACUACAUAUUGCAUACAUGAGGAUCACCCAUGUUGGUGAAUAAGAAAGGAUAUUUUACUGUAU
[1]
  apparent Kd: 46.3 nM
[2]
  apparent Kd: 34.3 nM

## UGAUAGCACAGAGGAUAUGCGUAGAGUUAUCACUACAUGAGGAUCACCCAUGUAGAAGGCUGUGCUAUCUAAGUCGGAAACGAC
[1]
  apparent Kd: 5.89 nM
[2]
  apparent Kd: 6.17 nM

## UGAUAGGACACAGGAUAUACGUGCUAGAGAUACUAGCAAAAUUUCCUCACAUGAGGAUCACCCAUGUAGAAGGGUGUCCUAUCU
[1]
  apparent Kd: 10.3 nM
[2]
  apparent Kd: 135 nM

## UGAUAGGACAGAGGAUAUACGUGCUGGUGAUACUAGCAAAGUAUCGUGACAUGAGGAUCACCCAUGUAGAAGGCUGUCCUAUCU
[1]
  apparent Kd: 81.1 nM
[2]
  apparent Kd: 27.3 nM

## UGAUAGGACAGAGGAUAUGCGUGCUGGUGAUACUAGCAAAGUAUCGUGACAUGAGGAUCACCCAUGUAGAAGGCUGUCCUAUCU
[1]
  apparent Kd: 28 nM
[2]
  apparent Kd: 68.4 nM

## UGAUAGGAUAAAGGAUAUACGUGCUAGAGAUACUAGCAAAAUUUCCUCACAUGAGGAUCACCCAUGUAGAAGGUUAACCUAUCU
[1]
  apparent Kd: 14.7 nM
[2]
  apparent Kd: 57.1 nM

## UGAUCGAGAGAUCUUAGAUUCUGGUAGGAUAUACAUUAUGAAAACUUUACAUGAGGAUCACCCAUGUAGAAGGACUAGAGUCUA
[1]
  apparent Kd: 7.74 nM
[2]
  apparent Kd: 9.74 nM

## UGAUCGAGAGAUCUUAGAUUCUGGUAGGAUAUACAUUAUGUUUGAAAUACAUGAGGAUCACCCAUGUAGAAGGACUAGAGUCUA
[1]
  apparent Kd: 6.71 nM
[2]
  apparent Kd: 11.7 nM

## UGAUCUCGGGUUAGGAUAUACUGACAACAUAGACAGUAGAAGGAACAUGAGGAUCACCCAUGUGCAUUAACCAU
[1]
  apparent Kd: 25.1 nM
[2]
  apparent Kd: 59.3 nM

## UGAUUACGAGGAUAUACAUGAGGAUCACCCAUGUAGUCAGGGCCCAUACUCCGAGCAUGUAGAAGGCGUUGUCU
[1]
  apparent Kd: 32.7 nM
[2]
  apparent Kd: 48.8 nM

## UGCAUUACUUAGAAGGGAUAUAUAUAAUUUUAAUCAGGAUAUAGAUACAAUACAACAUGAGGACAUGAGGAUCACCCAUGUAUU
[3]
  apparent Kd: 19.9 nM
[4]
  apparent Kd: 14 nM

## UGCCUUAGAGGAUAUACAUUGAAUUUGAUUCAUGUAAAACUACAUGAGGAUCACCCAUGUAGAAGGCUAGGGCU
[1]
  apparent Kd: 19.1 nM
[2]
  apparent Kd: 37.1 nM

## UGCGAACAGGCUAACAUGAGGAUCACCCAUGUGGACUCAUGGUAGGAUAUCGGGAAGGAGGAAACCGAGAAGGGCCGGUGAGCA
[3]
  apparent Kd: 133 nM
[4]
  apparent Kd: 77.5 nM
